Measured values taken from ChEMBL document CHEMBL4304827, “Design, synthesis and evaluation of structurally diverse chrysin-chromene-spirooxindole hybrids as anticancer agents” (Bioorg Med Chem, 2019).
Active and inactive are the calls of the source. The calls are words filed in the database; no cut-off is given here.

Tests used:
A549 [1] = assay: Induction of apoptosis in human A549 cells assessed as increase in caspase 3 activity incubated for 24 hrs by colorimetry; assay type: functional, cell-based
Method in brief: (§1)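 A549 cells were plated at 3 × 10^5/well and cultured 12 h, then treated with various concentrations for 24 h. Cells were lysed on ice for 60 min. Lysate containing 200 μg protein was incubated with caspase-3, -8 or -9 colorimetric substrate at 37 °C for 4 h in the dark, and A405 was read. Activation = (treated − blank)/(control − blank). Mean ± SD, ≥3 experiments.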

A549 [2] = assay: Induction of apoptosis in human A549 cells assessed as increase in caspase 9 activity incubated for 24 hrs by colorimetry; assay type: functional, cell-based; method in brief: as §1
A549 [3] = assay: Induction of apoptosis in human A549 cells assessed as downregulation of Akt protein expression at 10 uM by Western blot analysis; assay type: functional, cell-based; details: TDE = time-dependent effect
Method in brief: (§2)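 A549 cells were exposed to 10 μM for different times and lysed in RIPA buffer with 1 mM PMSF. Protein (20 μg) was separated on 8-12% SDS-PAGE and transferred to PVDF. Membranes were blocked in 5% milk and incubated with primary antibodies overnight at 4 °C, then with anti-rabbit secondary. Bands were quantified by densitometry. Mean ± SD, ≥3 experiments.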

A549 [4] = assay: Induction of apoptosis in human A549 cells assessed as early apoptotic cells at 25 uM incubated for 24 hrs by annexin V FITC and PI staining based flow cytometry (reference value: 0.53%); assay type: functional
MRC5 = assay: Cytotoxicity against human MRC5 cells assessed as reduction in cell proliferation incubated for 48 hrs by MTT assay; assay type: cell-based; details: MRC5, 48 h
Method in brief: (§3)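 Log-phase cells were plated at 5 × 10^3/well in RPMI-1640 with 10% FBS and cultured 24 h. Compounds were added at graded concentrations (DMSO <0.1%) for 48 h. MTT (5 mg/mL) was added for about 4 h, formazan was dissolved in DMSO and A490 was read. IC50 was calculated from ≥3 independent experiments and reported as mean ± SD. Chrysin served as positive control.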

A549 [5] = assay: Induction of apoptosis in human A549 cells assessed as upregulation of Bax protein expression incubated for 24 hrs by Western blot analysis; assay type: functional, cell-based
Method in brief: as §2, with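 “treated with various concentrations” for “exposed to 10 μM”, “24 h” for “different times”, “resolved” for “separated”, “probed” for “incubated”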

PC-3 = assay: Antiproliferative activity against human PC3 cells assessed as reduction in cell proliferation incubated for 48 hrs by MTT assay; assay type: functional, cell-based; details: PC-3, 48 h; method in brief: as §3
A549 [6] = assay: Induction of apoptosis in human A549 cells assessed as increase in caspase 9 activity at 100 uM incubated for 24 hrs by colorimetry relative to control; assay type: functional; method in brief: as §1
A549 [7] = assay: Induction of apoptosis in human A549 cells assessed as increase in caspase 8 activity at 100 uM incubated for 24 hrs by colorimetry relative to control; assay type: functional; method in brief: as §1
A549 [8] = assay: Induction of apoptosis in human A549 cells assessed as downregulation of Bcl2 protein expression at 10 uM by Western blot analysis; assay type: functional, cell-based; details: TDE = time-dependent effect; method in brief: as §2
A549 [9] = assay: Induction of apoptosis in human A549 cells assessed as early apoptotic cells at 50 uM incubated for 24 hrs by annexin V FITC and PI staining based flow cytometry (reference value: 0.53%); assay type: functional
NCI-H1299 = assay: Antiproliferative activity against human H1299 cells assessed as reduction in cell proliferation incubated for 48 hrs by MTT assay; assay type: functional, cell-based; details: NCI-H1299, 48 h; method in brief: as §3
A549 [10] = assay: Induction of apoptosis in human A549 cells assessed as downregulation of MDM2 protein expression at 10 uM by Western blot analysis; assay type: functional, cell-based; details: TDE = time-dependent effect; method in brief: as §2
A549 [11] = assay: Induction of apoptosis in human A549 cells assessed as necrotic cells at 25 uM incubated for 24 hrs by annexin V FITC and PI staining based flow cytometry (reference value: 2.43%); assay type: functional
A549 [12] = assay: Induction of apoptosis in human A549 cells assessed as viable cells at 25 uM incubated for 24 hrs by annexin V FITC and PI staining based flow cytometry (reference value: 95.7%); assay type: functional; details: A549, 24 h, read-out: Activity
A549 [13] = assay: Induction of apoptosis in human A549 cells assessed as upregulation of p21 protein expression incubated for 24 hrs by Western blot analysis; assay type: functional, cell-based
Method in brief: as §2, with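 “treated with various concentrations” for “exposed to 10 μM”, “24 h” for “different times”, “resolved” for “separated”, “probed” for “incubated”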

A549 [14] = assay: Induction of apoptosis in human A549 cells assessed as increase in DNA ladder formation incubated for 24 hrs by agarose gel electrophoresis method; assay type: functional, cell-based
Method in brief: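 A549 cells were treated with various concentrations for 24 h. Genomic DNA was isolated by lysis, RNase A and proteinase K digestion, then ethanol precipitation. DNA was run on a 2% agarose gel to visualize ladder formation.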

A549 [15] = assay: Induction of apoptosis in human A549 cells assessed as late apoptotic cells at 5 uM incubated for 24 hrs by annexin V FITC and PI staining based flow cytometry (reference value: 1.32%); assay type: functional
A549 [16] = assay: Induction of apoptosis in human A549 cells assessed as increase in caspase 8 activity incubated for 24 hrs by colorimetry; assay type: functional, cell-based; method in brief: as §1
A549 [17] = assay: Induction of apoptosis in human A549 cells assessed as compromised cell membrane boundaries at 5 to 20 uM incubated for 24 hrs by PI staining based fluorescence microscopy; assay type: functional
Method in brief: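 A549 cells were plated at 3 × 10^5/well and cultured 12 h, then exposed to various concentrations for 24 h. Morphology was observed by microscopy. AO-EB stain (1 mg/mL each, in PBS) was applied for 10 min at room temperature in the dark. Harvested cells were stained with PI for 15 min at room temperature in the dark, then washed. Both stains were examined by fluorescence microscopy.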

A549 [18] = assay: Induction of apoptosis in human A549 cells assessed as increase in caspase 3 activity at 100 uM incubated for 24 hrs by colorimetry relative to control; assay type: functional; method in brief: as §1
A549 [19] = assay: Induction of apoptosis in human A549 cells assessed as upregulation of p53 protein expression incubated for 24 hrs by Western blot analysis; assay type: functional, cell-based
Method in brief: as §2, with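 “treated with various concentrations” for “exposed to 10 μM”, “24 h” for “different times”, “resolved” for “separated”, “probed” for “incubated”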

K562 = assay: Antiproliferative activity against human K562 cells assessed as reduction in cell proliferation incubated for 48 hrs by MTT assay; assay type: functional, cell-based; details: K562, 48 h; method in brief: as §3
A549 [20] = assay: Induction of ROS production in human A549 cells incubated for 24 hrs by DCFH-DA staining based fluorescence microscopy; assay type: functional, cell-based
Method in brief: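 A549 cells were plated at 3 × 10^5/well and cultured 12 h, then treated with various concentrations for 24 h. They were washed in serum-free medium and loaded with DCFH-DA (10 μM) for 20 min at 37 °C in the dark. DCF fluorescence was imaged by fluorescence microscopy.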

A549 [21] = assay: Induction of apoptosis in human A549 cells assessed as late apoptotic cells at 25 uM incubated for 24 hrs by annexin V FITC and PI staining based flow cytometry (reference value: 1.32%); assay type: functional
A549 [22] = assay: Induction of apoptosis in human A549 cells incubated for 24 hrs by annexin V FITC and PI staining based flow cytometry; assay type: functional, cell-based
A549 [23] = assay: Induction of apoptosis in human A549 cells assessed as upregulation of Bax protein expression at 10 uM by Western blot analysis; assay type: functional, cell-based; details: TDE = time-dependent effect; method in brief: as §2
A549 [24] = assay: Induction of apoptosis in human A549 cells assessed as viable cells at 50 uM incubated for 24 hrs by annexin V FITC and PI staining based flow cytometry (reference value: 95.7%); assay type: functional; details: A549, 24 h, read-out: Activity

With CN1C(=O)C2(C(C#N)=C(N)Oc3cc4oc(-c5ccccc5)cc(=O)c4c(O)c32)c2cc(Br)ccc21 (stereo not drawn) the Activity (A549 [1]) was “Dose-dependent effect”, the Activity (A549 [2]) was “Dose-dependent effect” and the inhibition (A549 [3]) was “Tde”. For the same compound, the Activity (A549 [4]) was 9.8%, the IC50 (MRC5) was over 100 µM and the Activity (A549 [5]) was “Dose-dependent effect”. For the same compound, the IC50 (PC-3) was 20.3 µM, the “fold change (FC)” value (A549 [6]) was 1.81 and the “fold change (FC)” value (A549 [7]) was 2.98. For the same compound, the inhibition (A549 [8]) was “Tde”, the Activity (A549 [9]) was 9.33% and the IC50 (NCI-H1299) was 7.61 µM. The inhibition (A549 [10]) was “Tde”, the Activity (A549 [11]) was 2.97% and the viability at 25 µM (A549 [12]) was 73.5%. The Activity (A549 [13]) was “Dose-dependent effect”, the Activity (A549 [14]) was “Dose-dependent effect” and the Activity (A549 [15]) was 6.73%. The Activity (A549 [16]) was “Dose-dependent effect”, the Activity (A549 [17]) was “Active” and the “fold change (FC)” value (A549 [18]) was 5.24. For the same compound, the Activity (A549 [19]) was “Dose-dependent effect”, the IC50 (K562) was 4.1 µM and the Activity (A549 [20]) was “Dose-dependent effect”. The Activity (A549 [21]) was 13.7%, the Activity (A549 [22]) was “Dose-dependent effect” and the Activity (A549 [23]) was “Tde”. The viability at 50 µM (A549 [24]) was 59.8%.
